Results taken from ChEMBL document CHEMBL3808334, “Synthesis and in vitro evaluation of novel triazine analogues as anticancer agents and their interaction studies with bovine serum albumin” (Eur J Med Chem, 2016).

How the values were obtained:
[1] = Growth inhibition of human HL-60(TB) cells assessed as cell growth at 10^-5 M incubated for 48 hrs by sulforhodamine B assay; format: functional; conditions: HL-60, 48 h, read-out: Activity
In short: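 Cells plated at 5,000–40,000/well according to doubling time and preincubated 24 h at 37 °C, 5% CO₂, with time-zero plates TCA-fixed. Drugs were kept as DMSO concentrates at 400× the top concentration and diluted in medium with 50 µg/ml gentamicin. Five 10-fold or ½-log dilutions were run for 48 h, followed by SRB staining and A515. Percent growth = (Ti−Tz)/(C−Tz)×100, or (Ti−Tz)/Tz×100 when Ti<Tz.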

[2] = system: SR; experiment: Growth inhibition of human SR cells incubated for 48 hrs by sulforhodamine B assay; format: functional
In short: (§1)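 Cells were plated at 5,000–40,000 per well according to doubling time and preincubated 24 h at 37 °C in 5% CO2; time-zero plates were then TCA-fixed. Five concentrations (10-fold or ½-log dilutions, DMSO stock) were incubated 48 h. Cells were TCA-fixed, stained with 0.4% SRB and read at 515 nm. GI50 was taken where [(Ti−Tz)/(C−Tz)]×100 = 50.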

[3] = system: U-251; experiment: Growth inhibition of human U251 cells incubated for 48 hrs by sulforhodamine B assay; format: functional; conditions: U-251, 48 h; in short: as §1
[4] = system: 786-0; experiment: Growth inhibition of human 786-0 cells assessed as cell growth at 10^-8 M incubated for 48 hrs by sulforhodamine B assay; format: functional; conditions: 786-0, 48 h, read-out: Activity
In short: (§2)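 Five-dose assay: five concentrations from 10-fold or ½-log serial dilutions. Cells are plated at 5,000–40,000 per well according to doubling time, grown 24 h, then exposed 48 h at 37 °C, 5% CO₂. Fixed with cold 50% TCA (final addition) for 60 min at 4 °C and stained with 0.4% SRB in 1% acetic acid. Bound dye is solubilized in 10 mM Tris base and read at 515 nm. GI₅₀ is where [(Ti−Tz)/(C−Tz)]×100 = 50, with a time-zero plate as Tz.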

[5] = Growth inhibition of human SW620 cells assessed as cell growth at 10 uM incubated for 48 hrs by sulforhodamine B assay; format: functional; conditions: SW-620, 48 h, read-out: Activity
[6] = system: M14; experiment: Growth inhibition of human M14 cells assessed as cell growth at 10^-7 M incubated for 48 hrs by sulforhodamine B assay; format: functional; conditions: M14, 48 h, read-out: Activity
[7] = Growth inhibition of human UACC257 cells assessed as cell growth at 10 uM incubated for 48 hrs by sulforhodamine B assay; format: functional; conditions: UACC-257, 48 h, read-out: Activity
[8] = system: CCRF-CEM; experiment: Growth inhibition of human CCRF-CEM cells assessed as cell growth at 10^-8 M incubated for 48 hrs by sulforhodamine B assay; format: functional; conditions: read-out: Activity
In short: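 Leukemia line in the five-dose format: five concentrations from 10-fold or ½-log serial dilutions. Plated at 5,000–40,000 cells per well, preincubated 24 h, then compound added for 48 h at 37 °C, 5% CO₂. Sulforhodamine B absorbance read at 515 nm. Growth is computed against time-zero (Tz) and control (C) readings; GI₅₀ is where [(Ti−Tz)/(C−Tz)]×100 = 50.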

[9] = Growth inhibition of human RPMI8226 cells assessed as cell growth at 10^-8 M incubated for 48 hrs by sulforhodamine B assay; format: functional; conditions: RPMI-8226, 48 h, read-out: Activity
[10] = Growth inhibition of human LOXIMVI cells assessed as cell growth at 10^-4 M incubated for 48 hrs by sulforhodamine B assay; format: functional; conditions: LOX IMVI, read-out: Activity
[11] = Growth inhibition of human SF539 cells assessed as cell growth at 10^-6 M incubated for 48 hrs by sulforhodamine B assay; format: functional; conditions: SF-539, 48 h, read-out: Activity
[12] = Growth inhibition of human HCT116 cells assessed as cell growth at 10^-5 M incubated for 48 hrs by sulforhodamine B assay; format: functional; conditions: HCT-116, 48 h, read-out: Activity
In short: (§3)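 Cells seeded at 5,000–40,000/well according to doubling time and preincubated 24 h at 37 °C, 5% CO2. Time-zero plates were TCA-fixed. DMSO concentrate was diluted in medium with 50 µg/ml gentamicin to give five concentrations (10-fold or ½ log steps), then exposed 48 h. Cells were TCA-fixed, stained with 0.4% SRB and read at 515 nm. Percent growth was taken against time-zero and control; GI50, TGI and LC50 derived.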

[13] = Growth inhibition of human UACC62 cells incubated for 48 hrs by sulforhodamine B assay; format: functional; conditions: UACC-62, 48 h; in short: as §1
[14] = biological target: Albumin (Bos taurus, UniProt P02769); experiment: Binding affinity to bovine serum albumin assessed as isoemissive point up to 20 uM by fluorescence spectroscopic analysis relative to control; format: ADME; conditions: cattle, isolated protein
Sequence of Albumin (P02769 whole entry): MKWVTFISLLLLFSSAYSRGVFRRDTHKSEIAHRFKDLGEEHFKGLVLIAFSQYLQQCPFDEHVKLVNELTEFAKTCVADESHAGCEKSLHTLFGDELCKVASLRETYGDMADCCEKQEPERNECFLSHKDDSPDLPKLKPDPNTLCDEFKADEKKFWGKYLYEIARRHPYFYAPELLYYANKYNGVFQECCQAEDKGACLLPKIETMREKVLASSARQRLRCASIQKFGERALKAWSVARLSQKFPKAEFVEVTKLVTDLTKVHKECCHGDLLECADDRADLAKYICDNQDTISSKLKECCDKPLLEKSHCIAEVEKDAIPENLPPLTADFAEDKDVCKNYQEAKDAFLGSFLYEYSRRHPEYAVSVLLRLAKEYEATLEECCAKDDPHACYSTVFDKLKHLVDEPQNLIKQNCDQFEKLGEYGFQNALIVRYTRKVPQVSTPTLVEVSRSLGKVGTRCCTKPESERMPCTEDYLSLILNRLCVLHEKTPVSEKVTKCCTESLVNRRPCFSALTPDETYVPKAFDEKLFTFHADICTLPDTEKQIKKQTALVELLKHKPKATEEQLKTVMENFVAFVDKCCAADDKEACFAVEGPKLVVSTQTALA
In short: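 Fluorescence titration of 10 µM BSA in 0.1 M phosphate buffer pH 7.4 with compound at 0–20 µM, diluted from DMSO stocks. Excitation 280 nm, slit 10 nm, 1 cm quartz cell, 300 K. Changes in the 350 nm Trp emission, new bands near 370–373 nm and isoemissive points are read against BSA alone.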

[15] = Growth inhibition of human HCT15 cells assessed as cell growth at 10^-8 M incubated for 48 hrs by sulforhodamine B assay; format: functional; conditions: HCT-15, 48 h, read-out: Activity; in short: as §3
[16] = system: ACHN; experiment: Growth inhibition of human ACHN cells incubated for 48 hrs by sulforhodamine B assay; format: functional; in short: as §2
[17] = system: HT-29; experiment: Growth inhibition of human HT-29 cells assessed as cell growth at 10 uM incubated for 48 hrs by sulforhodamine B assay; format: functional; conditions: HT-29, 48 h, read-out: Activity
[18] = system: A498; experiment: Growth inhibition of human A498 cells assessed as cell growth at 10^-5 M incubated for 48 hrs by sulforhodamine B assay; format: functional; conditions: A498, 48 h, read-out: Activity; in short: as §2
[19] = Growth inhibition of human SNB19 cells assessed as cell growth at 10^-6 M incubated for 48 hrs by sulforhodamine B assay; format: functional; conditions: SNB-19, 48 h, read-out: Activity
[20] = system: Malme-3M; experiment: Growth inhibition of human MALME-3M cells assessed as cell growth at 10^-7 M incubated for 48 hrs by sulforhodamine B assay; format: functional; conditions: read-out: Activity
[21] = system: SR; experiment: Growth inhibition of human SR cells assessed as cell growth at 10 uM incubated for 48 hrs by sulforhodamine B assay; format: functional; conditions: read-out: Activity
[22] = Growth inhibition of human OVCAR4 cells assessed as cell growth at 10^-5 M incubated for 48 hrs by sulforhodamine B assay; format: functional; conditions: OVCAR-4, 48 h, read-out: Activity
[23] = read-out: LC50 (the source's name)
[24] = read-out: pLC50 (the source's name) (converted)

SMILES: Fc1ccc(-c2nc(Nc3ccc(-c4nc5ccccc5[nH]4)cc3)nc(N3CCOCC3)n2)cc1
- growth at 10 µM [1]: -27%
- GI50 ([2]; read-out: GI50): 539 nM
- CC50 [2, 23]: > 100000 nM
- GI50 ([2]; read-out: pGI50 (converted)): 537 nM
- CC50 [2, 24]: > 100000 nM
- GI50 ([3]; read-out: GI50): 2040 nM
- CC50 [3, 23]: > 100000 nM
- TGI ([3]; read-out: TGI): 13600 nM
- GI50 ([3]; read-out: pGI50 (converted)): 2040 nM
- CC50 [3, 24]: > 100000 nM
- TGI ([3]; read-out: pTGI (converted)): 13500 nM
- growth at 0.01 µM [4]: 100%
- growth at 10 µM [5]: 3.57%
- growth at 0.1 µM [6]: 99%
- growth at 10 µM [7]: -27.6%
- growth at 0.01 µM [8]: 102%
- growth at 0.01 µM [9]: 100%
- growth at 100 µM [10]: -49%
- growth at 1 µM [11]: 80%
- growth at 10 µM [12]: -84%
- GI50 ([13]; read-out: GI50): 1700 nM
- TGI ([13]; read-out: TGI): 3560 nM
- GI50 ([13]; read-out: pGI50 (converted)): 1700 nM
- TGI ([13]; read-out: pTGI (converted)): 3550 nM
- Activity [14]: 341 nm
- growth at 0.01 µM [15]: 97%
- GI50 ([16]; read-out: GI50): 2550 nM
- CC50 [16, 23]: > 100000 nM
- TGI ([16]; read-out: TGI): > 100000 nM
- GI50 ([16]; read-out: pGI50 (converted)): 2570 nM
- CC50 [16, 24]: > 100000 nM
- TGI ([16]; read-out: pTGI (converted)): > 100000 nM
- growth at 10 µM [17]: -23.1%
- growth at 10 µM [18]: -60%
- growth at 1 µM [19]: 92%
- growth at 0.1 µM [20]: 95%
- growth at 10 µM [21]: 6.01%
- growth at 10 µM [22]: 3%

SMILES: Clc1ccc(-c2nc(Nc3ccc(-c4nc5ccccc5[nH]4)cc3)nc(N3CCOCC3)n2)cc1
- growth at 10 µM [1]: -71%
- GI50 ([2]; read-out: GI50): 31 nM
- CC50 [2, 23]: > 100000 nM
- GI50 ([2]; read-out: pGI50 (converted)): 30.9 nM
- CC50 [2, 24]: > 100000 nM
- GI50 ([3]; read-out: GI50): 215 nM
- TGI ([3]; read-out: TGI): 442 nM
- GI50 ([3]; read-out: pGI50 (converted)): 214 nM
- TGI ([3]; read-out: pTGI (converted)): 447 nM
- growth at 0.01 µM [4]: 99%
- growth at 10 µM [5]: -74.2%
- growth at 0.1 µM [6]: 93%
- growth at 10 µM [7]: -82.5%
- growth at 0.01 µM [8]: 98%
- growth at 0.01 µM [9]: 100%
- growth at 100 µM [10]: 2%
- growth at 1 µM [11]: 31%
- growth at 10 µM [12]: -76%
- GI50 ([13]; read-out: GI50): 196 nM
- TGI ([13]; read-out: TGI): 432 nM
- GI50 ([13]; read-out: pGI50 (converted)): 195 nM
- TGI ([13]; read-out: pTGI (converted)): 437 nM
- Activity [14]: 349 nm
- growth at 0.01 µM [15]: 96%
- GI50 ([16]; read-out: GI50): 1050 nM
- TGI ([16]; read-out: TGI): 2380 nM
- GI50 ([16]; read-out: pGI50 (converted)): 1050 nM
- TGI ([16]; read-out: pTGI (converted)): 2400 nM
- growth at 10 µM [17]: -78.6%
- growth at 10 µM [18]: -83%
- growth at 1 µM [19]: 17%
- growth at 0.1 µM [20]: 101%
- growth at 10 µM [21]: -83.3%
- growth at 10 µM [22]: -86%

SMILES: c1ccc2[nH]c(-c3ccc(Nc4nc(N5CCCCC5)nc(N5CCOCC5)n4)cc3)nc2c1
- growth at 10 µM [1]: -31%
- GI50 ([2]; read-out: GI50): 731 nM
- CC50 [2, 23]: > 100000 nM
- TGI ([2]; read-out: TGI): 5730 nM
- GI50 ([2]; read-out: pGI50 (converted)): 724 nM
- CC50 [2, 24]: > 100000 nM
- TGI ([2]; read-out: pTGI (converted)): 5750 nM
- GI50 ([3]; read-out: GI50): 2180 nM
- CC50 [3, 23]: 76800 nM
- TGI ([3]; read-out: TGI): 10000 nM
- GI50 ([3]; read-out: pGI50 (converted)): 2190 nM
- CC50 [3, 24]: 77600 nM
- TGI ([3]; read-out: pTGI (converted)): 10000 nM
- growth at 0.01 µM [4]: 99%
- growth at 10 µM [5]: 5.3%
- growth at 0.1 µM [6]: 95%
- growth at 10 µM [7]: -19.3%
- growth at 0.01 µM [8]: 99%
- growth at 0.01 µM [9]: 97%
- growth at 100 µM [10]: -65%
- growth at 1 µM [11]: 89%
- growth at 10 µM [12]: -67%
- GI50 ([13]; read-out: GI50): 1960 nM
- TGI ([13]; read-out: TGI): 4320 nM
- GI50 ([13]; read-out: pGI50 (converted)): 1950 nM
- TGI ([13]; read-out: pTGI (converted)): 4370 nM
- Activity [14]: 350 nm
- growth at 0.01 µM [15]: 95%
- GI50 ([16]; read-out: GI50): 3140 nM
- CC50 [16, 23]: > 100000 nM
- TGI ([16]; read-out: TGI): > 100000 nM
- GI50 ([16]; read-out: pGI50 (converted)): 3160 nM
- CC50 [16, 24]: > 100000 nM
- TGI ([16]; read-out: pTGI (converted)): > 100000 nM
- growth at 10 µM [17]: -28.1%
- growth at 10 µM [18]: -51%
- growth at 1 µM [19]: 99%
- growth at 0.1 µM [20]: 85%
- growth at 10 µM [21]: 9.79%
- growth at 10 µM [22]: 22%
